Test results reported in the array DNA melting data of Ke et al. (doi:10.1101/2024.01.08.574731).

What was measured:
[1] = folding enthalpy; higher = less favourable; fluorescence melt of hairpins on a sequencing array, two-state fit; details: sodium 0.088 M
In short: (§1)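 Bootstrapped two-state fits yielded melting temperature and folding enthalpy for library hairpins. Cy3 fluorescence, with annealed Cy3 and quencher oligos, was imaged on a sequenced MiSeq flow cell in 50 mM Na-HEPES pH 8.0, 25 mM NaCl in 2.5 °C steps up to 60 °C, and normalised to pre-quench Cy3 and to control constructs. Four replicates were combined by inverse variance, and fitted temperatures were raised by 9.35 °C to match UV melts.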

[2] = melting temperature; fluorescence melt of hairpins on a sequencing array, two-state fit, raised by 9.35 °C to match UV melts; details: sodium 0.088 M
In short: as §1

Row | Sequence | folding enthalpy [1] [kcal/mol] | Tm [2] [°C]
1 | GATCCGACGCCGGATC ((((((....)))))) | -36.7 | 56.7
2 | GATCCGACGCGGATC ((((((...)))))) | -37.3 | 56.8
3 | GATCCGACGTCGGATC ((((((....)))))) | -52 | 59.9
4 | GATCCGACTCCGGATC ((((((....)))))) | -44.3 | 55.1
5 | GATCCGAGAACGGATC ((((((....)))))) | -37.4 | 54.5
6 | GATCCGAGACCGGATC ((((((....)))))) | -36.6 | 54.4
7 | GATCCGAGAGCGGATC ((((((....)))))) | -38.3 | 54.6
8 | GATCCGAGCCCGGATC ((((((....)))))) | -35.6 | 55.3
9 | GATCCGATGACGGATC ((((((....)))))) | -35.4 | 58.2
10 | GATCCGATTCGGATC ((((((...)))))) | -39.2 | 58.3
11 | GATCCGATTTCGGATC ((((((....)))))) | -33 | 62.6
12 | GATCCGCAAACGGATC ((((((....)))))) | -42.2 | 58
13 | GATCCGCACCGGATC ((((((...)))))) | -29.4 | 57.1
14 | GATCCGCAGGCGGATC ((((((....)))))) | -28.3 | 66.6
15 | GATCCGCATCGGATC ((((((...)))))) | -38.3 | 56.5
16 | GATCCGCCATCGGATC ((((((....)))))) | -37 | 57.4
17 | GATCCGCCGACGGATC ((((((....)))))) | -38 | 58.3
18 | GATCCGCCGCCGGATC ((((((....)))))) | -42.4 | 59
19 | GATCCGCGAAAGCGAATC (((.(((....))).))) | -20.2 | 49.2
20 | GATCCGCGCACGGATC ((((((....)))))) | -39.2 | 59.1
21 | GATCCGCGCCCGGATC ((((((....)))))) | -45.8 | 56.5
22 | GATCCGCGGACGGATC ((((((....)))))) | -37.5 | 56.2
23 | GATCCGCGGCCGGATC ((((((....)))))) | -38.4 | 56
24 | GATCCGCGTTCGGATC ((((((....)))))) | -36 | 59

Row | Sequence | folding enthalpy [1] [kcal/mol] | Tm [2] [°C]
25 | GATCCGCTGCGGATC ((((((...)))))) | -48.3 | 57.5
26 | GATCCGCTTACGGATC ((((((....)))))) | -37.3 | 59
27 | GATCCGGAACCGGATC ((((((....)))))) | -39.9 | 62.5
28 | GATCCGGACTCGGATC ((((((....)))))) | -49.4 | 59.2
29 | GATCCGGAGCCGGATC ((((((....)))))) | -60.6 | 56.3
30 | GATCCGGCGTCGGATC ((((((....)))))) | -45.3 | 58.2
31 | GATCCGGCTACGGATC ((((((....)))))) | -40.2 | 67.8
32 | GATCCGGCTGCGGATC ((((((....)))))) | -38.4 | 61
33 | GATCCGGGAAACCAGATC ((((.((....)).)))) | -27.8 | 35.6
34 | GATCCGGGAAACCGGGTC ((.((((....)))).)) | -41.6 | 54.5
35 | GATCCGGGACGGATC ((((((...)))))) | -37.1 | 68.9
36 | GATCCGGGATCGGATC ((((((....)))))) | -40.1 | 61.9
37 | GATCCGGGCGCGGATC ((((((....)))))) | -39 | 59.8
38 | GATCCGGTATCGGATC ((((((....)))))) | -42.5 | 63.5
39 | GATCCGGTCACGGATC ((((((....)))))) | -34.7 | 69.3
40 | GATCCGGTGCCGGATC ((((((....)))))) | -59.2 | 58
41 | GATCCGTAACGGATC ((((((...)))))) | -34.1 | 57.6
42 | GATCCGTACACGGATC ((((((....)))))) | -43.2 | 61.2
43 | GATCCGTACCCGGATC ((((((....)))))) | -39 | 56.4
44 | GATCCGTAGCCGGATC ((((((....)))))) | -47.9 | 56.1
45 | GATCCGTCATCGGATC ((((((....)))))) | -39 | 59.3
46 | GATCCGTCCCGGATC ((((((...)))))) | -39.4 | 61
47 | GATCCGTCTACGGATC ((((((....)))))) | -45.5 | 63.7
48 | GATCCGTCTGCGGATC ((((((....)))))) | -44.5 | 61.1

Row | Sequence | folding enthalpy [1] [kcal/mol] | Tm [2] [°C]
49 | GATCCGTGCCGGATC ((((((...)))))) | -44.5 | 57.9
50 | GATCCGTGGACGGATC ((((((....)))))) | -41 | 62.9
51 | GATCCGTGGGCGGATC ((((((....)))))) | -30.1 | 66.1
52 | GATCCGTGTCCGGATC ((((((....)))))) | -34 | 57.5
53 | GATCCGTTCACGGATC ((((((....)))))) | -51 | 67.4
54 | GATCCGTTGCGGATC ((((((...)))))) | -43 | 57.3
55 | GATCCTAAATAGGATC ((((((....)))))) | -35.8 | 49.2
56 | GATCCTAACGAGGATC ((((((....)))))) | -44.8 | 50.6
57 | GATCCTAAGAAGGATC ((((((....)))))) | -35.3 | 48
58 | GATCCTAAGAGGATC ((((((...)))))) | -29.6 | 53.8
59 | GATCCTAATAGGATC ((((((...)))))) | -27.7 | 51.9
60 | GATCCTACATAGGATC ((((((....)))))) | -35.5 | 52.8
61 | GATCCTACGAGGATC ((((((...)))))) | -29.5 | 53.4
62 | GATCCTACTGAGGATC ((((((....)))))) | -39.7 | 50.6
63 | GATCCTAGAAGGATC ((((((...)))))) | -40.9 | 53.4
64 | GATCCTAGCAAGGATC ((((((....)))))) | -33.2 | 52.8
65 | GATCCTATCAAGGATC ((((((....)))))) | -34.3 | 54.6
66 | GATCCTCAATAGGATC ((((((....)))))) | -34.2 | 49.5
67 | GATCCTCAGTAGGATC ((((((....)))))) | -35.4 | 49.9
68 | GATCCTCCAAAGGATC ((((((....)))))) | -28.8 | 50.4
69 | GATCCTCCCCAGGATC ((((((....)))))) | -43.7 | 50.4
70 | GATCCTCCCTAGGATC ((((((....)))))) | -39.7 | 50.8
71 | GATCCTCCGAGGATC ((((((...)))))) | -33.1 | 53.1
72 | GATCCTCGAAGGATC ((((((...)))))) | -26.7 | 50.1

Row | Sequence | folding enthalpy [1] [kcal/mol] | Tm [2] [°C]
73 | GATCCTCGATAGGATC ((((((....)))))) | -29.4 | 50.2
74 | GATCCTCGCAAGGATC ((((((....)))))) | -32.6 | 54.8
75 | GATCCTCGCCAGGATC ((((((....)))))) | -37.4 | 50.7
76 | GATCCTCTAAAGGATC ((((((....)))))) | -39.3 | 52.4
77 | GATCCTCTAGAGGATC ((((((....)))))) | -42.6 | 56.4
78 | GATCCTGCGAGGATC ((((((...)))))) | -33.7 | 53.9
79 | GATCCTGCGTAGGATC ((((((....)))))) | -44.2 | 51.4
80 | GATCCTGCTGAGGATC ((((((....)))))) | -52.2 | 51.4
81 | GATCCTGCTTAGGATC ((((((....)))))) | -42.9 | 52.4
82 | GATCCTGGAAGGATC ((((((...)))))) | -31.6 | 62.8
83 | GATCCTGGCAGGATC ((((((...)))))) | -39.7 | 57.7
84 | GATCCTGGCGAGGATC ((((((....)))))) | -48.3 | 54.6
85 | GATCCTGTAGAGGATC ((((((....)))))) | -36 | 55.5
86 | GATCCTGTCAGGATC ((((((...)))))) | -36.7 | 56.5
87 | GATCCTGTCCAGGATC ((((((....)))))) | -48.3 | 58.1
88 | GATCCTGTGAGGATC ((((((...)))))) | -32.3 | 53.3
89 | GATCCTGTTAAGGATC ((((((....)))))) | -48.7 | 65.7
90 | GATCCTTAAAAGGATC ((((((....)))))) | -41.7 | 49.7
91 | GATCCTTAATAGGATC ((((((....)))))) | -39.1 | 50.1
92 | GATCCTTACAGGATC ((((((...)))))) | -34.2 | 56
93 | GATCCTTATGAGGATC ((((((....)))))) | -37.1 | 53.3
94 | GATCCTTCAAGGATC ((((((...)))))) | -36.9 | 54.7
95 | GATCCTTCATAGGATC ((((((....)))))) | -39.5 | 52.4
96 | GATCCTTCGAAGGATC ((((((....)))))) | -49.6 | 54.1
